Data: ChEMBL document CHEMBL3351397, “Synthesis and bioactivity of novel amino-pyrazolopyridines” (Eur J Med Chem, 2014)
Activity calls are given as the source filed them. The calls are words filed in the database; no cut-off is given here.

Legend:
[1] = target: T1, Nuclear factor NF-kappa-B complex (Homo sapiens) (UniProt Q00653+P19838+Q04206); assay: Inhibition of TNFalpha-induced NF-kB transactivation in human K562 cells after 8 hrs by luciferase reporter gene assay
K562 [2] = assay: Induction of apoptosis in human K562 cells assessed as induction of caspase 3/7 activity at 40 uM after 8 hrs by luminescent assay relative to untreated control; assay type: functional
How it was run: (§1)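 Cells at 3 × 10⁵/mL were treated with test compounds at 40 µM for 8, 24 or 48 h. Culture was then mixed 1:1 with Caspase-Glo 3/7 reagent and incubated 1 h at room temperature; the reagent lyses cells, caspase cleaves the substrate and luciferase gives luminescence. Results are fold change versus untreated cells.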

Jurkat [3] = assay: Induction of apoptosis in human Jurkat cells assessed as induction of caspase 3/7 activity at 40 uM after 8 hrs by luminescent assay relative to untreated control; assay type: functional
How it was run: as §1

Jurkat [4] = assay: Induction of apoptosis in human Jurkat cells assessed as induction of caspase 3/7 activity at 40 uM after 24 hrs by luminescent assay relative to untreated control; assay type: functional
How it was run: as §1

Jurkat [5] = assay: Induction of apoptosis in human Jurkat cells assessed as induction of caspase 3/7 activity at 40 uM after 8 to 48 hrs by luminescent assay relative to untreated control in presence of 50 uM z-VAD; assay type: functional, cell-based
How it was run: (§2)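 Caspase-Glo 3/7 readout at 3 × 10⁵ cells/mL. Cells were pretreated 1 h with the pan-caspase inhibitor Z-VAD(OMe)-FMK, then exposed to compounds at 40 µM for 8, 24 and 48 h. Culture was mixed 1:1 with reagent for 1 h at room temperature; luminescence is expressed as fold change over untreated cells.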

K562 [6] = assay: Cytotoxicity against human K562 cells at 40 uM assessed as reduction in cell viability after 72 hrs by CellTiter-Glo luminescent assay relative to control; assay type: functional
How it was run: (§3)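 K562 cells in RPMI/10% FCS at 37 °C, 5% CO2 were exposed to a single 40 µM concentration for 24 or 72 h. Metabolic activity was normalized to untreated control as % viable cells, mean ± SD of three determinations. Etoposide served as positive control.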

U-937 [7] = assay: Induction of apoptosis in human U937 cells assessed as induction of caspase 3/7 activity at 40 uM after 8 hrs by luminescent assay relative to untreated control; assay type: functional
How it was run: as §1

[8] = target: T1, Nuclear factor NF-kappa-B complex (Homo sapiens); assay: Inhibition of TNFalpha-induced NF-kB transactivation in human K562 cells at 40 uM after 8 hrs by luciferase reporter gene assay
K562 [9] = assay: Induction of apoptosis in human K562 cells assessed as induction of caspase 3/7 activity at 40 uM after 48 hrs by luminescent assay relative to untreated control; assay type: functional
How it was run: as §1

PBMC = assay: Cytotoxicity against human PBMCs after 24 to 72 hrs by CellTiter-Glo luminescent cell viability assay; assay type: cell-based; details: for Activity: human, pbmc
How it was run: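 PBMCs from healthy donors were isolated by Ficoll centrifugation (400 g, 20 min) of blood diluted 1:1 in RPMI, then washed 2–3 times. Cells rested 24 h at 37 °C, 5% CO2 before dosing. They were then treated as for K562: 40 µM screen and dose-response at 24 and 72 h, % viable versus control, mean ± SD of three determinations.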

K562 [10] = assay: Induction of apoptosis in human K562 cells assessed as induction of caspase 3/7 activity at 40 uM after 24 hrs by luminescent assay relative to untreated control; assay type: functional
How it was run: as §1

K562 [11] = assay: Induction of apoptosis in human K562 cells assessed as induction of caspase 3/7 activity at 40 uM after 8 to 48 hrs by luminescent assay relative to untreated control in presence of 50 uM z-VAD; assay type: functional, cell-based
How it was run: as §2

K562 [12] = assay: Induction of apoptosis in human K562 cells at 40 uM after 72 hrs using Hoechst 33342 by fluorescence microscopy; assay type: functional, cell-based
How it was run: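 K562 cells were treated 72 h at 40 µM, then stained with Hoechst 33342 for 15 min at 37 °C. Nuclear morphology, scored as condensed nuclei, was examined by fluorescence microscopy. Etoposide served as positive control.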

U-937 [13] = assay: Induction of apoptosis in human U937 cells assessed as induction of caspase 3/7 activity at 40 uM after 8 to 48 hrs by luminescent assay relative to untreated control in presence of 50 uM z-VAD; assay type: functional, cell-based
How it was run: as §2

Jurkat [14] = assay: Induction of apoptosis in human Jurkat cells assessed as induction of caspase 3/7 activity at 40 uM after 48 hrs by luminescent assay relative to untreated control; assay type: functional
How it was run: as §1

U-937 [15] = assay: Induction of apoptosis in human U937 cells assessed as induction of caspase 3/7 activity at 40 uM after 24 hrs by luminescent assay relative to untreated control; assay type: functional
How it was run: as §1

U-937 [16] = assay: Induction of apoptosis in human U937 cells assessed as induction of caspase 3/7 activity at 40 uM after 48 hrs by luminescent assay relative to untreated control; assay type: functional
How it was run: as §1

K562 [17] = assay: Cytotoxicity against human K562 cells after 24 to 72 hrs by CellTiter-Glo luminescent cell viability assay; assay type: functional, cell-based
How it was run: (§4)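 K562 cells were grown in RPMI with 10% FCS and 1% antibiotic-antimycotic at 37 °C, 5% CO2. Cells were exposed to a range of concentrations for 24 and 72 h and metabolic activity was read. Data were normalized to untreated control as % viable cells, mean ± SD of three determinations, with IC50 derived from dose-response curves.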

K562 [18] = assay: Cytotoxicity against human K562 cells after 72 hrs by CellTiter-Glo luminescent cell viability assay; assay type: functional, cell-based; details: K562, 72 h
How it was run: as §4

[19] = target: T1, Nuclear factor NF-kappa-B complex (Homo sapiens); assay: Inhibition of TNFalpha-induced NF-kB pathway in human K562 cells after 8 hrs by luciferase reporter gene assay; assay type: cell-based
How it was run: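 K562 cells were electroporated with an NF-κB-RE firefly luciferase reporter (5 µg) plus phRG-TK Renilla plasmid, then recovered 24 h in RPMI/10% FCS. Cells were resuspended at 1 × 10⁶/mL in RPMI/0.1% FCS, pretreated 2 h, then stimulated with TNFα 20 ng/mL for 6 h (8 h total). Dual-Glo firefly/Renilla ratio read at 22 °C; three independent experiments.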

K562 [20] = assay: Cytotoxicity against human K562 cells assessed as reduction in cell viability at 40 uM after 24 hrs by CellTiter-Glo luminescent assay; assay type: functional
How it was run: as §3

[21] = target: T1, Nuclear factor NF-kappa-B complex (Homo sapiens); assay: Inhibition of TNFalpha-induced NF-kB pathway in human K562 cells assessed as inhibition of IL-8 release preincubated for 2 hrs before TNFalpha addition measured after 24 hrs by sandwich ELISA; assay type: cell-based
How it was run: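 K562 cells were pretreated 2 h with compound, then activated with TNFα 20 ng/mL for 22 h (24 h total). Supernatant IL-8 was quantified by sandwich ELISA: pre-coated anti-IL-8 wells for 2 h at room temperature, peroxidase-conjugated polyclonal anti-IL-8 for 60 min, then H2O2/TMB colorimetric development. Mean ± SD of three determinations.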

K562 [22] = assay: Cytotoxicity against human K562 cells assessed as reduction in cell viability at 8.2 uM after 24 hrs by CellTiter-Glo luminescent assay; assay type: functional, cell-based

T1 sequence (P19838 whole entry, looked up): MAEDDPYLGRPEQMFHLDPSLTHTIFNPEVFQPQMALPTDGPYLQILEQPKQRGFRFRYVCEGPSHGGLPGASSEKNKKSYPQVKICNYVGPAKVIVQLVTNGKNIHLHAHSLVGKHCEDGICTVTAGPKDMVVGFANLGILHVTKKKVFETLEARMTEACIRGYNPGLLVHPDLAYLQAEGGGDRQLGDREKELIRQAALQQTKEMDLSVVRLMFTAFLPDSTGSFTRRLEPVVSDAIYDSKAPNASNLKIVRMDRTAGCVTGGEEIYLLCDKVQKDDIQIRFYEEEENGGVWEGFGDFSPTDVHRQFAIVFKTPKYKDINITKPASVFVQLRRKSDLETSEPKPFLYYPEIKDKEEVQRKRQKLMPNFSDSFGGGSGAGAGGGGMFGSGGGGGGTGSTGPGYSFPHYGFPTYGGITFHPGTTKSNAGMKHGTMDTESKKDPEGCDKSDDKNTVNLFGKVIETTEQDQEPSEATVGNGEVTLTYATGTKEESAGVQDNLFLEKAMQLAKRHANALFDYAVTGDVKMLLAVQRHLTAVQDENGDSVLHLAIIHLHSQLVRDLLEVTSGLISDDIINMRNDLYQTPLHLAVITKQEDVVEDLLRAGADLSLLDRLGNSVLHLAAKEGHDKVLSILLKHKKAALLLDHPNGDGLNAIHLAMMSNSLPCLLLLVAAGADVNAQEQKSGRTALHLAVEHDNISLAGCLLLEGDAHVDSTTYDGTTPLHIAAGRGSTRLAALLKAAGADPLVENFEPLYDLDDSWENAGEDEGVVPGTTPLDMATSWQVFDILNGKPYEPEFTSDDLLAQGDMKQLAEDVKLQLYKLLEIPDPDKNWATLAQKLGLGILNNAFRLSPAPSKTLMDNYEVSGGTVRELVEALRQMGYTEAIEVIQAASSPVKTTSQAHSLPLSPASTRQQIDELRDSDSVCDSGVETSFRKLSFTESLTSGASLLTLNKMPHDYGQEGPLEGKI
T1 sequence (Q00653 whole entry, looked up): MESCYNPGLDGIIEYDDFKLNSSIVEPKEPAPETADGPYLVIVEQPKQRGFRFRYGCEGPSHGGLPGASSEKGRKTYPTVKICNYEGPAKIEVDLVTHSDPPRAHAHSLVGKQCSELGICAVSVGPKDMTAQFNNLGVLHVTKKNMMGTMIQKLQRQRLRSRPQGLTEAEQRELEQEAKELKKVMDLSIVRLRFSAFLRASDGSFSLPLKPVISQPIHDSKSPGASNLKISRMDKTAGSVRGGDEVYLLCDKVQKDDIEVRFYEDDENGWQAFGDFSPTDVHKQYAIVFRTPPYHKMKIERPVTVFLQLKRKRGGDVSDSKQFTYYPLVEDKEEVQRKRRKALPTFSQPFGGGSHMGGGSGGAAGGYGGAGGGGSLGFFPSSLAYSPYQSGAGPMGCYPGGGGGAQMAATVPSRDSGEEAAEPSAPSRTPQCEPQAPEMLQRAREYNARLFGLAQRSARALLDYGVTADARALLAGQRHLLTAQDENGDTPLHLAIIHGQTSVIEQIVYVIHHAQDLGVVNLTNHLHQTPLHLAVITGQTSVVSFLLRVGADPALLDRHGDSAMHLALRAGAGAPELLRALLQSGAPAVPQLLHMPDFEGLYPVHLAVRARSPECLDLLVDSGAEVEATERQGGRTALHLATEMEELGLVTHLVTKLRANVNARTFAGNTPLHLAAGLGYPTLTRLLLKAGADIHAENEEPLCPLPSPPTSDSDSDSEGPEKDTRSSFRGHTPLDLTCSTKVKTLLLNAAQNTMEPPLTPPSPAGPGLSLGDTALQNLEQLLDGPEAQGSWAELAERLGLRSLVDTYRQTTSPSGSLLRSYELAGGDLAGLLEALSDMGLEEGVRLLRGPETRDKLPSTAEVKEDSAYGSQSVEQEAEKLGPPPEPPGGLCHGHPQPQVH
T1 sequence (Q04206 whole entry, looked up): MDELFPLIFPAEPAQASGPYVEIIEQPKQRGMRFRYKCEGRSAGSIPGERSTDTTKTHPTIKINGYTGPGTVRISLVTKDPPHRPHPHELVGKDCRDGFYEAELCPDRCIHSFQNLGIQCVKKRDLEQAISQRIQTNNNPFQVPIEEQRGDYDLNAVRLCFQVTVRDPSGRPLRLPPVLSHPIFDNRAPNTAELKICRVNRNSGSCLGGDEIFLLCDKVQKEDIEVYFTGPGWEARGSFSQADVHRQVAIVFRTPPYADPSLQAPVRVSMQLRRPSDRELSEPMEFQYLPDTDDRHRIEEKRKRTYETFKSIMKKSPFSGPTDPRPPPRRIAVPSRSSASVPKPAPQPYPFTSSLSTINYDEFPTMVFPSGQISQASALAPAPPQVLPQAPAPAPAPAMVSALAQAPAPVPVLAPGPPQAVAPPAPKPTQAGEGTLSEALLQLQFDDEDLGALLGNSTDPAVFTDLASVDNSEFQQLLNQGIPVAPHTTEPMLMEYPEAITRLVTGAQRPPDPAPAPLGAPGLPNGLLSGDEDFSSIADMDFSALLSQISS

Structure (SMILES) | inhibition [1] | Fold change (K562 [2]) | Activity (Jurkat [3]) | Activity (Jurkat [4]) | Activity (Jurkat [5]) | Activity (K562 [6]) | Fold change (U-937 [7]) | inhibition [8] | Activity (K562 [9]) | Activity (PBMC) | Activity (K562 [10]) | Activity (K562 [11]) | Activity (K562 [12]) | Activity (U-937 [13]) | Fold change (Jurkat [14]) | Activity (U-937 [15]) | Activity (U-937 [16]) | IC50 (K562 [17]) | other results
Nc1n[nH]c2ncc3c(c12)-c1ccccc1CC3 | Dose-dependent effect | 1.37 | 2.86% | 2.73% | inactive | >50% | 11.7 | Active | 2.23% | Non-toxic | 2.5 | inactive | Active | inactive | 2.05 | 5.84% | 1.74% | 27.6 µM | –
Cc1cnc2[nH]nc(N)c2c1-c1ccccc1 | Dose-dependent effect | 1.26 | 1.27% | 1.31% | inactive | >50% | 1.73 | Active | 2.9% | Non-toxic | 3.62 | inactive | Active | inactive | 1.44 | 5.87% | 4.35% | 35 µM | IC50 (K562 [18]): 35 µM; inhibition [19]: Active; Activity (K562 [20]): <50%
CC1Cc2cnc3[nH]nc(N)c3c2-c2ccccc21 (stereo not given) | Dose-dependent effect | 1.44 | 8.89% | 5.38% | inactive | >50% | 16.5 | Active | 1.55% | – | 2.04 | inactive | Active | inactive | 2.11 | 6.27% | 1.48% | 36.5 µM | inhibition [21]: Dose-dependent effect; IC50 (PBMC; Homo sapiens, PBMC): 36.6 µM; Activity (K562 [22]): inactive; Activity (K562 [17]): Dose-dependent effect
